According to ChEMBL document CHEMBL1157301, “N-Methyl-4-hydroxy-2-pyridinone analogues from Fusarium oxysporum” (J Nat Prod, 2006):
Converted amounts (≈) assume the structure as drawn. The source made the active and inactive calls. The calls are words filed in the database; no cut-off is given here.

Legend:
Type in all cases: functional, organism-based
Candida albicans [1] = assay: Antifungal activity against Candida albicans ATCC 90028 at 37 degC after 18 to 24 hrs
Aspergillus flavus = assay: Antifungal activity against Aspergillus flavus up to 1 mg/mL by disk assay
How it was run: (§1)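 Disk diffusion assay run as described by Alam et al., with captan as positive control; compounds tested up to 1mg/mL.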

[2] = tested on: Mycobacterium intracellulare; assay: Antimycobacterial activity against Mycobacterium intracellular ATCC 23068 at 37 degC after 68 to 72 hrs
How it was run: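 Modified Franzblau microdilution. Samples in DMSO, serially diluted in 20% DMSO/saline, tested in duplicate. Inoculum in Middlebrook 7H9 broth with OADC and 5% Alamar Blue, pH 7.3. Incubated at 37 °C, 10% CO2, 68–72 h. Fluorescence read at 544ex/590em before and after incubation. IC50 from percent growth versus concentration; MIC is the lowest concentration with no detectable growth. Ciprofloxacin control.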

Aspergillus fumigatus = assay: Antifungal activity against Aspergillus fumigatus ATCC 90906 at 30 degC after 68 to 72 hrs
Fusarium verticillioides = assay: Antifungal activity against Fusarium verticillioides up to 1 mg/mL by disk assay; how it was run: as §1
Cryptococcus neoformans = assay: Antifungal activity against Cryptococcus neoformans ATCC 90113 at 30 degC after 68 to 72 hrs
Candida albicans [3] = assay: Antifungal activity against Candida albicans ATCC 90028 up to 50 ug/mL after 18 to 24 hrs at 37 degC

SMILES	Activity (Candida albicans [1])	Activity (Aspergillus flavus)	Activity [2]	Activity (Aspergillus fumigatus)	Activity (Fusarium verticillioides)	Activity (Cryptococcus neoformans)	IC50 (Aspergillus fumigatus) [µg/mL]	further results
CCC(C)CC(C)/C=C(\C)[C@@H]1O[C@H](c2c(O)c(-c3ccc(O)cc3)c[nH]c2=O)CC[C@H]1C (stereo not given in full)	inactive	inactive	inactive	inactive	inactive	inactive		
C[C@@H]1[C@H](O)[C@@H](C)/C=C/C=C/C=C/C=C/C=C/C=C/C=C/[C@H](O[C@@H]2O[C@H](C)[C@@H](O)[C@H](N)[C@@H]2O)C[C@@H]2O[C@](O)(C[C@@H](O)C[C@@H](O)[C@H](O)CC[C@@H](O)C[C@@H](O)CC(=O)O[C@H]1C)C[C@H](O)[C@H]2C(=O)O [AMPHOTERICIN B]							0.91 (≈ 0.985 µM)	
CC[C@H](C)[C@H]1C(=O)O[C@H](C(C)C)C(=O)N(C)[C@@H](C(C)C)C(=O)O[C@H](C(C)C)C(=O)N(C)[C@@H](C(C)C)C(=O)O[C@H](C(C)C)C(=O)N1C [ENNIATIN B1]								IC50 (Candida albicans [1]): 2 µg/mL (≈ 3.06 µM); MIC (Candida albicans [1]): 6.25 µg/mL (≈ 9.56 µM); IC50 [2]: 15 µg/mL (≈ 22.9 µM); IC50 (Cryptococcus neoformans): 9 µg/mL (≈ 13.8 µM); MIC (Cryptococcus neoformans): 25 µg/mL (≈ 38.2 µM)
CCC(C)CC(C)/C=C(\C)[C@@H]1O[C@H](c2c(O)c([C@@]3(O)CCC(=O)C[C@H]3O)cn(C)c2=O)CC[C@H]1C (stereo not given in full)		inactive			inactive		35 (≈ 71.5 µM)	
CCC(C)CC(C)/C=C(\C)[C@@H]1O[C@H](c2c(O)c(-c3ccc(O)cc3)cn(C)c2=O)CC[C@H]1C (stereo not given in full)	inactive	inactive	inactive	inactive	inactive	inactive		
COC[C@H]1OC(=O)c2coc3c2[C@@]1(C)C1=C(C3=O)[C@@H]2CCC(=O)[C@@]2(C)C[C@H]1OC(C)=O [WORTMANNIN]								IC50 (Candida albicans [1]): 0.25 µg/mL (≈ 0.584 µM); MIC (Candida albicans [1]): 0.78 µg/mL (≈ 1.82 µM)
CCC(C)CC(C)/C=C(\C)[C@@H]1O[C@H](c2c(O)c([C@@]3(O)CCC(OC)(OC)C[C@@H]3O)cn(C)c2=O)CC[C@H]1C (stereo not given in full)	inactive	inactive	inactive	inactive	inactive	inactive		
CCC(C)CC(C)/C=C(\C)C1OC(c2c(O)c([C@]3(O)CCC(=O)C[C@@H]3O)cn(C)c2=O)CC[C@@H]1C (stereo not given in full)		inactive			inactive		2 (≈ 4.08 µM)	Activity (Candida albicans [3]): inactive; IC50 (Cryptococcus neoformans): 35 µg/mL (≈ 71.5 µM)
O=C(O)c1cn(C2CC2)c2cc(N3CCNCC3)c(F)cc2c1=O [CIPROFLOXACIN]								MIC [2]: 0.63 µg/mL (≈ 1.9 µM)
